Sampled rows, rich in hits. Any-hit rate of the full collection: about 3.5%.
FLuc inh counter: Photinus pyralis luciferase inhibition counter-screen; P08659; ATPLite firefly luciferase biochemical luminescence, 10 min; inhibition, % at 10 µM; 200,000 tested, 1.5% active; AID 1006;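 active means inhibition above about 50% when tested at 10 µM, limit read from the data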
Target sequence (P08659 whole entry, looked up): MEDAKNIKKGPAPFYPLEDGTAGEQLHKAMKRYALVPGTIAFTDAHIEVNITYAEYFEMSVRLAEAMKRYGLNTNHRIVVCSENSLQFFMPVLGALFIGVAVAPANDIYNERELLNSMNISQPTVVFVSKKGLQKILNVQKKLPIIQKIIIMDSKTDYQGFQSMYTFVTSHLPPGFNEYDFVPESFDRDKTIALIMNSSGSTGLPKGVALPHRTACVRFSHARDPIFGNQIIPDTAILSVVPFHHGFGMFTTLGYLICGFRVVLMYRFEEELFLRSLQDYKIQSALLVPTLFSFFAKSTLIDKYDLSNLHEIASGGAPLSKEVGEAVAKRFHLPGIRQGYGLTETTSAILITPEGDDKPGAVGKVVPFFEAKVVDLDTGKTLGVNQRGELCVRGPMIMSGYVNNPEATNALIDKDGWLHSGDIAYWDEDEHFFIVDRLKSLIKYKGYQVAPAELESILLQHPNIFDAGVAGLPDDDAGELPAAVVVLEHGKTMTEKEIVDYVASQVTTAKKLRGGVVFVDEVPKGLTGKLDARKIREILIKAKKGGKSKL
NF-kB neuron act: raises NF-kB expression in human neuronal cells; NF-kB reporter expression; stronger effect = higher value; AID 1239; fold change at 12.5 µM; 190,000 tested, 1.6% active; in the data active means fold change above about 3.3
Pf gametocyte: kills late stage P. falciparum gametocytes; P. falciparum stage V gametocytes, ATP luminescence, 24 h; AID 743093; inhibition, % at 10.9 µM; 150,000 tested, 0.065% active;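 active means inhibition above the mean plus 3 SD of compounds within the control limits, set per campaign, cut at about 38% in these data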;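 further: 0% = DMSO wells and 100% = medium only without gametocytes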
FLuc act counter: firefly luciferase counter-screen for stimulation assays | activation factor at 10 µM | 200,000 tested, under 10 active | AID 1027 | ATPlite luciferase biochemical, luminescence, 10 min; 0 = ATP-free wells, 1 = DMSO control;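 active means luciferase activation factor, scaled between plate controls, of at least 2 with compound at 10 µM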
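System: luciferase plus luciferin reagent, cell-free; medium: PBS as buffer for the ATP substrate; dosing: test compounds dosed from 2 mM stocks in 100% DMSO; timing: 10 min post-reagent at room temperature; measured by: luminescence measurement of luciferase light output; evaluation: luciferase activation, seen as luminescence increase over controls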
STAT1 act: activators of IFN-gamma induced STAT1 signaling. NIH 3T3 STAT1-luciferase reporter, luminescence; 100% = IFN-gamma alone, no compound. activation (% of control), % at 5.5 µM. 200,000 tested, 2.6% active. AID 932;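 active means activation above the screen-wide mean activation plus 3 SD, cut at about 130% in these data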;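 further: raw ratio to IFN-gamma control signal so 100% means no change and 0% no light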
APP 5'UTR act: APP 5'UTR luciferase reporter activation; SH-SY5Y APP 5'UTR luciferase reporter, luminescence; zero percent = DMSO vehicle wells; activation, % at 2 µM; 190,000 tested, 1% active; AID 1276;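 active means activation above a set limit, based on mean plus 3 SD of controls, cut at about 140% in these data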
Active calls of the source: *; · = no result given.

SMILES	FLuc inh counter	NF-kB neuron act	Pf gametocyte	FLuc act counter	STAT1 act	APP 5'UTR act
O=C(/C=C/c1ccco1)Nc1cccnc1	33	·	·	0.7	120	10
Cc1ccc2cc(CCNC(=O)c3ccco3)c(=O)[nH]c2c1	-2	2.4	·	1	128	47
CC(C)(C)n1ncc2c(=O)n(CC(=O)OCc3ccccc3)cnc21	92*	0.3	·	0.1	105	68
O=C(C1CCCN(S(=O)(=O)c2cccs2)C1)N1CCN(C2CCCCC2)CC1 (centres undefined)	0	0.88	25	1	101	-2
N#Cc1c(NC(=O)c2cnccn2)sc2c1CCCC2	44	0.93	-7	0.6	140*	51
COc1ccc(N=Cc2c[nH][nH]c2=O)cc1	1	1.1	·	1	99	3
Cc1cccc(-c2nnc(SCC(=O)NCc3ccc4c(c3)OCO4)n2C)c1	-4	1.3	17	1	93	6
O=C(Nc1ccc(-c2cn3ccccc3n2)cc1)c1cccs1	73*	2.2	4	0.3	134*	136*
COc1ccc(C(=O)/C=C/Nc2ccc(S(=O)(=O)Nc3onc(C)c3C)cc2)cc1	17	1.3	-18	0.8	95	-4
COc1ccc(NC(=O)c2cc3c(=O)n4ccccc4nc3n2C)c(OC)c1	0	1.3	10	1	107	21
O=C(NCCNCc1ccccn1)c1ccco1	-7	1.2	-14	1.1	100	0
CC(C)c1ccc(NC(=O)C(c2ccccc2)N2CCOCC2)cc1 (centres undefined)	-6	3.2	·	1.1	·	6
Cc1ccc(OCCn2c(=O)n(C)c3ccccc32)cc1	16	2.6	-24	0.8	150*	118
O=C(CN(Cc1ccco1)C(=O)CNS(=O)(=O)c1ccc(Cl)cc1)NCc1ccc(F)cc1	·	·	15	·	83	-3
CC1(C)CNc2cc([N+](=O)[O-])ccc2S1	2	1.6	-27	1	109	-26
Nc1ccc2oc(-c3ccccn3)nc2c1	58*	0.93	·	0.4	113	42
CCOc1ccc(C(=O)Nc2ccc(C(F)(F)F)n(C)c2=O)cc1	-3	1.2	-24	1	105	-12
Cc1ccc(-c2c(C(=O)NNC(=S)NCC3CCCO3)csc2C)cc1 (centres undefined)	-4	1.2	7	1	86	18
CC(C)(C)C(=O)N1CCc2cc(-c3csc(N)n3)ccc21	96*	1.3	·	0	66	121
CCN(CC)S(=O)(=O)c1cc(C(=O)Nc2cc(C)on2)c(Cl)cc1Cl	·	·	-16	·	·	·
CCCOc1ccc(C2CC(=O)Nc3cc(OC)c(OC)cc32)cc1 (centres undefined)	·	·	-23	·	·	·
CCN(CC)Cc1c(NC(=O)c2ccccc2)sc(C)c1C	-5	1.1	-5	1	134*	-1
Cc1ccc(-c2cn3c(=O)cc(C)[nH]c3n2)cc1	88*	2.9	·	0.1	119	53
CC(C)(C)C1=Nn2c(nnc2-c2ccco2)SC1	3	1.2	·	1	91	-8
O=C(CSc1ccc(Cl)cc1)Nc1cccc(-c2nnc(-c3ccco3)o2)c1	-10	2.5	5	1.1	115	15
SMILES	FLuc inh counter	NF-kB neuron act	Pf gametocyte	FLuc act counter	STAT1 act	APP 5'UTR act
CN(c1nc(-c2ccc(Br)cc2)cs1)C1CCS(=O)(=O)C1 (centres undefined)	6	1.9	0	0.9	130*	14
O=C1c2ccccc2C(=O)N1Cc1ccco1	-9	1.2	19	1.1	97	11
Nc1c(C(=O)Nc2nc3ccccc3s2)sc2nc(-c3cccs3)ccc12	16	2.1	·	0.8	140*	110
CCOC(=O)c1sc(NC(=O)Nc2ccccc2F)nc1C	84*	1.2	1	0.2	116	162*
CC1CCCC(C)N1C(=O)CSc1nnc(-c2cccs2)o1 (centres undefined)	20	2.7	19	0.8	147*	98
Cc1ccc(-c2nc(N/N=C/c3cccc([N+](=O)[O-])c3)c3ccccc3n2)cc1	82*	0.95	-4	0.2	95	37
COc1cccc(/C=C/C(=O)c2ccc[nH]2)c1	52*	6.6*	·	0.5	128	201*
